Experiments:
[1] = target: Muscarinic acetylcholine receptor; assay: In vitro binding affinity for muscarinic receptor by displacing [3H]oxotremorine-M binding on rat brain homogenate.; assay type: tissue-based
Procedure, shortened: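 Duplicate full curves of five drug concentrations over 3 decades, triplicate points. IC50 taken from hand-drawn log curves; Ki via Cheng–Prusoff.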

[2] = target: T1, Muscarinic acetylcholine receptor M1 (Rattus norvegicus, UniProt P08482); assay: In vitro binding affinity for muscarinic M1 receptor by displacing [3H]pirenzepine binding on rat brain homogenate.; assay type: tissue-based
T1 sequence (P08482 whole entry): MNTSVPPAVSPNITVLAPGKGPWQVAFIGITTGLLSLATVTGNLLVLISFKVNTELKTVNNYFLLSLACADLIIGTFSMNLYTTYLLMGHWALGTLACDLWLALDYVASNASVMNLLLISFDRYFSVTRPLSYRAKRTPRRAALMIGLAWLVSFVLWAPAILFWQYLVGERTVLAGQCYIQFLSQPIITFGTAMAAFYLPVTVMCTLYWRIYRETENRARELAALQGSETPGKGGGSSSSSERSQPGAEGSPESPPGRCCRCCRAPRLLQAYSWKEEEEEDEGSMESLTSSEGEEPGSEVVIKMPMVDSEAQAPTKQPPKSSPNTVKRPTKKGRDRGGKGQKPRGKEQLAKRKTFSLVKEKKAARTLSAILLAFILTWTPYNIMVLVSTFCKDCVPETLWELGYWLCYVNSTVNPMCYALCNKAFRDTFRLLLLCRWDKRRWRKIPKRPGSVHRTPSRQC
Procedure, shortened: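 Two complete curves, five test concentrations spanning 3 decades, each in triplicate. IC50 read from hand-drawn log concentration–response curves, converted to Ki by Cheng–Prusoff.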

[3] = target: Muscarinic acetylcholine receptor; assay: In vitro binding affinity for muscarinic receptor by displacing [3H]quinuclidinyl benzilate binding on rat brain homogenate; assay type: tissue-based
Procedure, shortened: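 Two concentration–response curves, five concentrations covering 3 decades, triplicates. IC50 estimated from hand-drawn log concentration–response curves and converted to Ki with Cheng–Prusoff equation.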

[4] = target: Muscarinic acetylcholine receptor; assay: In vitro binding affinity for muscarinic receptor by displacing [3H]quinuclidinyl benzilate binding on rat brain stem homogenate.; assay type: tissue-based
Procedure, shortened: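 Two full curves, five test concentrations over 3 decades in triplicate. Hand-drawn log curves gave IC50; Ki by Cheng–Prusoff.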

Rattus norvegicus [5] = species on record: Rattus norvegicus; assay: Ratio of binding affinity at [3H]quinuclidinyl benzilate binding on rat brain homogenate to [3H]- Oxotremorine-M binding on rat brain homogenate; assay type: functional
Procedure, shortened: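 Ago ratio computed as Ki from [³H]QNB binding to whole rat brain homogenate divided by Ki from [³H]oxotremorine-M binding to whole rat brain homogenate.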

Rattus norvegicus [6] = species on record: Rattus norvegicus; assay: Ratio of binding affinity at [3H]quinuclidinyl benzilate binding on rat brain stem homogenate to [3H]pirenzepine binding on rat brain homogenate
[7] = target: T1, Muscarinic acetylcholine receptor M1; assay: M1 agonist activity estimated by rat superior cervical ganglion depolarization; assay type: functional, tissue-based
[8] = target: Muscarinic acetylcholine receptor M3 (Cavia porcellus)
[9] = target: Muscarinic acetylcholine receptor M2 (Cavia porcellus); assay: M2 agonist activity estimated by depression of isolated guinea pig left atrium
[10] = target: Muscarinic acetylcholine receptor M2 (Mus musculus) (UniProt Q9ERZ4); assay: In vivo determination of peripheral M2 receptor mediated tremor, cholinergic side effect
[11] = target: Muscarinic acetylcholine receptor M2 (Mus musculus) (UniProt Q9ERZ4); assay: In vivo determination of peripheral M2 receptor mediated salivation, cholinergic side effect
[12] = target: Muscarinic acetylcholine receptor M2 (Mus musculus) (UniProt Q9ERZ4); assay: In vivo determination of peripheral M2 receptor mediated hypothermia, cholinergic side effect

CCn1nnc(C2=CCCN(C(C)C)C2)n1
Ki [1]: 300 nM | Ki [2]: 270 nM

CCCCCn1nnc(C2=CCCN(C)C2)n1
Ki [3]: 130 nM | Ki [4]: 110 nM | Ki [1]: 16 nM | Ki [2]: 26 nM | Ratio (Rattus norvegicus [5]): 8.1 | Ratio (Rattus norvegicus [6]): 4.2

C#CCn1ncc(C2CCCNC2)n1 (stereo in doubt; (-)-15c) [listing 1 of 2 here]
Ki [3]: 270 nM | Ki [1]: 7.8 nM | Ki [2]: 140 nM

C=CCn1nnc(C2=CCCN(C)C2)n1
Ki [3]: 140 nM | Ki [4]: 46 nM | Ki [1]: 13 nM | Ki [2]: 21 nM | Ratio (Rattus norvegicus [5]): 11 | Ratio (Rattus norvegicus [6]): 2.2

CN1CCC=C(c2cnn(C)n2)C1
Ki [3]: 280 nM | EC50 [7]: ≥ 430 nM | Ki [4]: 160 nM | Ki [1]: 0.78 nM | Ki [2]: 35 nM | Ratio (Rattus norvegicus [5]): 360 | EC50 [8]: 130 nM | Ratio (Rattus norvegicus [6]): 4.5

Cn1ncc(C2=CCCNC2)n1
Ki [3]: 570 nM | Ki [4]: 90 nM | Ki [1]: 0.34 nM | Ki [2]: 500 nM | Ratio (Rattus norvegicus [5]): 1700 | Ratio (Rattus norvegicus [6]): 0.2

CN1CCC=C(c2nnnn2C)C1
Ki [1]: 5400 nM | Ki [2]: 24000 nM

C=CCn1ncc(C2CCCNC2)n1 (stereo in doubt; (-)-15b) [listing 1 of 2 here]
Ki [3]: 530 nM | EC50 [7]: > 2500 nM | Ki [4]: 310 nM | Ki [1]: 37 nM | Ki [2]: 170 nM | EC50 [9]: 840 nM

CCN1C(=O)CC2(CCN(C)CC2)C1=O
Ki [3]: 690 nM | EC50 [7]: ≥ 1100 nM | Ki [4]: 400 nM | Ki [1]: 14 nM | Ki [2]: 400 nM | Ratio (Rattus norvegicus [5]): 49 | EC50 [8]: 430 nM | EC50 [9]: 400 nM | Ratio (Rattus norvegicus [6]): 1

CCCn1ncc(C2=CCCNC2)n1
Ki [3]: 270 nM | Ki [4]: 210 nM | Ki [1]: 6.1 nM | Ki [2]: 77 nM | Ratio (Rattus norvegicus [5]): 44 | Ratio (Rattus norvegicus [6]): 2.7

CCCCn1ncc(C2=CCCNC2)n1
Ki [3]: 250 nM | Ki [4]: 130 nM | Ki [1]: 4.9 nM | Ki [2]: 100 nM | Ratio (Rattus norvegicus [5]): 51 | Ratio (Rattus norvegicus [6]): 1.3

C=Cn1ncc(C2=CCCN(C)C2)n1
Ki [1]: 33 nM | Ki [2]: 40 nM

C=Cn1nnc(C2=CCCN(C)C2)n1
Ki [3]: 230 nM | Ki [4]: 90 nM | Ki [1]: 92 nM | Ki [2]: 120 nM | Ratio (Rattus norvegicus [5]): 2.5 | Ratio (Rattus norvegicus [6]): 0.8

CCN1CCC=C(c2nnn(CC)n2)C1
Ki [1]: 78 nM | Ki [2]: 140 nM

CCCCCCCCn1nnc(C2=CCCN(C)C2)n1
Ki [3]: 38 nM | Ki [4]: 75 nM | Ki [1]: 71 nM | Ki [2]: 27 nM | Ratio (Rattus norvegicus [5]): 0.5 | Ratio (Rattus norvegicus [6]): 2.8

CCn1ncc(C2CCCNC2)n1 (racemic)
Ki [3]: 530 nM | Ki [4]: 280 nM | Ki [1]: 11 nM | Ki [2]: 260 nM | Ratio (Rattus norvegicus [5]): 48 | Ratio (Rattus norvegicus [6]): 1.1

C#CCn1ncc(C2CCCNC2)n1 (racemic) [listing 1 of 2 here]
Ratio (Rattus norvegicus [5]): 130 | ED50 [10]: 54 µmol/kg | ED50 [11]: 8.1 µmol/kg | ED50 [12]: 10 µmol/kg | Ratio (Rattus norvegicus [6]): 1.5

C=CCn1ncc(C2=CCCN(C)C2)n1
Ki [3]: 43 nM | Ki [4]: 32 nM | Ki [1]: 4.7 nM | Ki [2]: 6.3 nM | Ratio (Rattus norvegicus [5]): 9.1 | Ratio (Rattus norvegicus [6]): 5.1

CCCCCCn1nnc(C2=CCCN(C)C2)n1
Ki [3]: 100 nM | Ki [4]: 220 nM | Ki [1]: 52 nM | Ki [2]: 32 nM | Ratio (Rattus norvegicus [5]): 1.9 | Ratio (Rattus norvegicus [6]): 6.9

C#CCn1ncc(C2=CCCN(C)C2)n1
Ki [3]: 41 nM | Ki [4]: 22 nM | Ki [1]: 1.6 nM | Ki [2]: 7.7 nM | Ratio (Rattus norvegicus [5]): 26 | Ratio (Rattus norvegicus [6]): 2.9

CCn1cc(C2=CCCN(C)C2)nn1
Ki [1]: 990 nM | Ki [2]: 770 nM

C=CCn1ncc(C2CCCNC2)n1 (racemic)
Ratio (Rattus norvegicus [5]): 36 | ED50 [10]: > 350 µmol/kg | ED50 [11]: 320 µmol/kg | ED50 [12]: > 350 µmol/kg | Ratio (Rattus norvegicus [6]): 3

CCn1nnc(C2CCCNC2)n1 (racemic)
Ki [1]: 230 nM | Ki [2]: 1100 nM

CC1C=C(c2nnn(C)n2)CNC1 (stereo unspecified)
Ki [1]: 69 nM | Ki [2]: 180 nM

C#CCn1ncc(C2=CC(C)CNC2)n1 (stereo unspecified)
Ki [1]: 31 nM | Ki [2]: 30 nM

CCn1nncc1C1=CCCN(C)C1
Ki [1]: 318 nM | Ki [2]: 1700 nM

C=CCn1ncc(C2CCCNC2)n1 (stereo in doubt; (-)-15b) [listing 2 of 2 here]
Ratio (Rattus norvegicus [5]): 14 | ED50 [10]: > 130 µmol/kg | ED50 [11]: > 130 µmol/kg | ED50 [12]: > 130 µmol/kg | Ratio (Rattus norvegicus [6]): 1.8

CC1=C(c2nnn(C)n2)CNCC1
Ki [1]: 570 nM | Ki [2]: 960 nM

CCCN1CCC=C(c2nnn(CC)n2)C1
Ki [1]: 450 nM | Ki [2]: 900 nM

CCn1nnc(C2=CCCN(C)C2)n1 [ALVAMELINE]
Ki [3]: 430 nM | EC50 [7]: ≥ 2000 nM | Ki [4]: 340 nM | Ki [1]: 9.2 nM | Ki [2]: 36 nM | ED50 [10]: > 120 µmol/kg | ED50 [11]: > 120 µmol/kg | ED50 [12]: > 120 µmol/kg

CN1CCC=C(c2nnn(C)n2)C1
Ki [3]: 790 nM | Ki [4]: 230 nM | Ki [1]: 6.1 nM | Ki [2]: 250 nM | Ratio (Rattus norvegicus [5]): 130 | Ratio (Rattus norvegicus [6]): 0.9

CC(C)n1nnc(C2=CCCN(C)C2)n1
Ki [3]: 530 nM | Ki [4]: 270 nM | Ki [1]: 85 nM | Ki [2]: 84 nM | Ratio (Rattus norvegicus [5]): 6.2 | Ratio (Rattus norvegicus [6]): 3.2

C#CCn1ncc(C2CCCNC2)n1 (stereo in doubt; (-)-15c) [listing 2 of 2 here]
Ratio (Rattus norvegicus [5]): 35 | ED50 [10]: 41 µmol/kg | ED50 [11]: 20 µmol/kg | ED50 [12]: 11 µmol/kg | Ratio (Rattus norvegicus [6]): 0.2

C#CCn1nnc(C2=CCCN(C)C2)n1
Ki [3]: 230 nM | Ki [4]: 100 nM | Ki [1]: 4.5 nM | Ki [2]: 44 nM | Ratio (Rattus norvegicus [5]): 51 | Ratio (Rattus norvegicus [6]): 2.3

C#CCn1ncc(C2CCCNC2)n1 (single isomer, unassigned; (+)) [listing 1 of 2 here]
Ratio (Rattus norvegicus [5]): 44 | ED50 [10]: 32 µmol/kg | ED50 [11]: 7 µmol/kg | ED50 [12]: 23 µmol/kg | Ratio (Rattus norvegicus [6]): 0.2

Cn1nnc(C2=CCCNC2)n1
Ki [1]: 4.5 nM | Ki [2]: 1350 nM

C#CCn1ncc(C2CCCNC2)n1 (single isomer, unassigned; (+)) [listing 2 of 2 here]
Ki [3]: 230 nM | Ki [4]: 30 nM | Ki [1]: 5.2 nM | Ki [2]: 170 nM

CCCn1ncc(C2=CCCN(C)C2)n1
Ki [3]: 47 nM | Ki [4]: 38 nM | Ki [1]: 2.6 nM | Ki [2]: 15 nM | Ratio (Rattus norvegicus [5]): 18 | Ratio (Rattus norvegicus [6]): 2.5

CN1CCCC(c2nnn(C)n2)C1 (racemic)
Ki [1]: 1200 nM | Ki [2]: 4800 nM

CCCCn1ncc(C2=CCCN(C)C2)n1
Ki [3]: 48 nM | Ki [4]: 37 nM | Ki [1]: 2.5 nM | Ki [2]: 13 nM | Ratio (Rattus norvegicus [5]): 19 | Ratio (Rattus norvegicus [6]): 2.8

CC1CC=C(c2nnn(C)n2)CN1 (stereo unspecified)
Ki [1]: 180 nM | Ki [2]: 900 nM

C#CCn1nnc(C2CCCNC2)n1 (racemic)
Ki [1]: 31 nM | Ki [2]: 260 nM

CCCn1nnc(C2=CCCN(C)C2)n1
Ki [3]: 100 nM | Ki [4]: 180 nM | Ki [1]: 2.8 nM | Ki [2]: 57 nM | Ratio (Rattus norvegicus [5]): 36 | Ratio (Rattus norvegicus [6]): 3.2

C=CCn1ncc(C2CCCNC2)n1 (single isomer, unassigned; (+)) [listing 1 of 2 here]
Ki [3]: 190 nM | EC50 [7]: > 3400 nM | Ki [4]: 330 nM | Ki [1]: 45 nM | Ki [2]: 210 nM | EC50 [8]: 4300 nM | EC50 [9]: 680 nM

CCCCN1CCC=C(c2nnn(CC)n2)C1
Ki [1]: 340 nM | Ki [2]: 1400 nM

CCCCn1nnc(C2=CCCN(C)C2)n1
Ki [3]: 81 nM | Ki [4]: 220 nM | Ki [1]: 5 nM | Ki [2]: 37 nM | Ratio (Rattus norvegicus [5]): 16 | Ratio (Rattus norvegicus [6]): 5.9

C#CCn1ncc(C2CCCNC2)n1 (racemic) [listing 2 of 2 here]
Ki [3]: 320 nM | Ki [4]: 130 nM | Ki [1]: 2.5 nM | Ki [2]: 84 nM

C=CCn1ncc(C2CCCNC2)n1 (single isomer, unassigned; (+)) [listing 2 of 2 here]
Ratio (Rattus norvegicus [5]): 4.2 | ED50 [10]: > 260 µmol/kg | ED50 [11]: > 260 µmol/kg | ED50 [12]: > 260 µmol/kg | Ratio (Rattus norvegicus [6]): 1.6

Cn1nnc(C2CCCNC2)n1 (racemic)
Ki [1]: 33 nM | Ki [2]: 2300 nM
